ChEMBL document CHEMBL1148383, “Semisynthetic macrolide antibacterials derived from tylosin. Synthesis and structure-activity relationships of novel desmycosin analogues” (J Med Chem, 2004)
Values after ≈ are worked out from the molar mass of the structure shown.

Experiments:
Assay type in all cases: functional
Haemophilus influenzae = assay: Antibacterial activity against Haemophilus influenzae ATCC 49247
How it was run: (§1)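 MICs were determined by broth microdilution following NCCLS guidelines. The test panel includes erythromycin-susceptible strains and erythromycin-resistant strains with constitutive or inducible MLSB phenotypes or with efflux resistance.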

Streptococcus pyogenes [1] = assay: Antibacterial activity against Streptococcus pyogenes PSCB-0543; how it was run: as §1
Escherichia coli = assay: Antibacterial activity against Escherichia coli ATCC […]; how it was run: as §1
Staphylococcus aureus [2] = assay: Antibacterial activity against Staphylococcus aureus ATCC 13709; how it was run: as §1
Enterococcus faecalis = assay: Antibacterial activity against Enterococcus faecalis ATCC 29212; how it was run: as §1
Staphylococcus aureus [3] = assay: Antibacterial activity against Staphylococcus aureus PSCB-0331; how it was run: as §1
Staphylococcus aureus [4] = assay: Antibacterial activity against Staphylococcus aureus PSCB-0538; how it was run: as §1
Streptococcus pneumoniae = assay: Antibacterial activity against Streptococcus pneumoniae PSCB-0541; how it was run: as §1
Streptococcus pyogenes [5] = assay: Antibacterial activity against Streptococcus pyogenes PSCB-0545; how it was run: as §1
Staphylococcus aureus [6] = assay: Antibacterial activity against Staphylococcus aureus PSCB-0330; how it was run: as §1

Structure (SMILES) | MIC (Haemophilus influenzae) [µg/mL] | MIC (Streptococcus pyogenes [1]) [µg/mL] | MIC (Escherichia coli) [µg/mL] | MIC (Staphylococcus aureus [2]) [µg/mL] | MIC (Enterococcus faecalis) [µg/mL] | MIC (Staphylococcus aureus [3]) [µg/mL] | MIC (Staphylococcus aureus [4]) [µg/mL] | MIC (Streptococcus pneumoniae) [µg/mL] | MIC (Streptococcus pyogenes [5]) [µg/mL] | MIC (Staphylococcus aureus [6]) [µg/mL]
CCOC(=O)/C=C/C[C@H]1C[C@@H](C)C(=O)/C=C/C(C)=C/[C@H](COC2OC(C)C(O)C(OC)C2OC)[C@@H](CC)OC(=O)C[C@@H](O)[C@H](C)[C@H]1OC1OC(C)C(O)C(N(C)C)C1O (some centres undefined) | 4 (≈ 4.75 µM) | 0.5 (≈ 0.594 µM) | > 128 | 0.5 (≈ 0.594 µM) | 1 (≈ 1.19 µM) | 0.25 (≈ 0.297 µM) | 0.25 (≈ 0.297 µM) | 2 (≈ 2.38 µM) | 1 (≈ 1.19 µM) | > 128
CC[C@H]1OC(=O)C[C@@H](O)[C@H](C)[C@@H](OC2OC(C)C(O)C(N(C)C)C2O)[C@@H](C/C=C/C(=O)OC)C[C@@H](C)C(=O)/C=C/C(C)=C/[C@@H]1COC1OC(C)C(O)C(OC)C1OC (some centres undefined) | 16 (≈ 19.3 µM) | 0.5 (≈ 0.604 µM) | > 128 | 0.5 (≈ 0.604 µM) | 0.5 (≈ 0.604 µM) | 0.5 (≈ 0.604 µM) | 0.5 (≈ 0.604 µM) | 2 (≈ 2.42 µM) | 0.5 (≈ 0.604 µM) | > 128
CC[C@H]1OC(=O)C[C@@H](OC(C)=O)[C@H](C)[C@@H](OC2OC(C)C(O)C(N(C)C)C2O)[C@@H](CC=O)C[C@@H](C)C(=O)/C=C/C(C)=C/[C@@H]1COC1OC(C)C(O)C(OC)C1OC (some centres undefined) | 32 (≈ 39.3 µM) | 2 (≈ 2.46 µM) | > 128 | 1 (≈ 1.23 µM) | 8 (≈ 9.83 µM) | 2 (≈ 2.46 µM) | 8 (≈ 9.83 µM) | 2 (≈ 2.46 µM) | 2 (≈ 2.46 µM) | > 128
CC[C@H]1OC(=O)CC2(O)C(C=O)[C@@H](C[C@@H](C)C(=O)/C=C/C(C)=C/[C@@H]1CO[C@@H]1O[C@@H](C)[C@@H](O)[C@@H](OC)[C@@H]1OC)[C@H](O[C@@H]1O[C@@H](C)[C@@H](O)[C@@H](N(C)C)[C@H]1O)[C@H]2C (some centres undefined) | 64 (≈ 83.1 µM) | 64 (≈ 83.1 µM) | > 128 | 32 (≈ 41.6 µM) | 16 (≈ 20.8 µM) | 64 (≈ 83.1 µM) | 32 (≈ 41.6 µM) | 32 (≈ 41.6 µM) | 32 (≈ 41.6 µM) | > 128
CCOC(=O)/C=C/C[C@H]1C[C@@H](C)C(=O)/C=C/C(C)=C/[C@H](COC2OC(C)C(O)C(OC)C2OC)[C@@H](CC)OC(=O)C[C@@H](NN(C(=O)OCC)C(=O)OCC)[C@H](C)[C@H]1OC1OC(C)C(O)C(N(C)C)C1O (some centres undefined) | 128 (≈ 128 µM) | 32 (≈ 32 µM) | 128 (≈ 128 µM) | 4 (≈ 4 µM) | 64 (≈ 64 µM) | 32 (≈ 32 µM) | 64 (≈ 64 µM) | 32 (≈ 32 µM) | 16 (≈ 16 µM) | 128 (≈ 128 µM)
CC[C@H]1OC(=O)CC(=O)[C@H](C)[C@@H](O[C@@H]2O[C@@H](C)[C@@H](O)[C@@H](N(C)C)[C@H]2O)[C@H]2C[C@@H](O)[C@](C)(C2)C(=O)/C=C/C(C)=C/[C@@H]1CO[C@@H]1O[C@@H](C)[C@@H](O)[C@@H](OC)[C@@H]1OC | 128 (≈ 166 µM) | 64 (≈ 83.1 µM) | > 128 | 8 (≈ 10.4 µM) | 4 (≈ 5.2 µM) | 32 (≈ 41.6 µM) | 4 (≈ 5.2 µM) | 8 (≈ 10.4 µM) | 16 (≈ 20.8 µM) | > 128
CC[C@H]1OC(=O)CC(=O)[C@H](C)[C@@H](O[C@@H]2O[C@@H](C)[C@@H](O)[C@@H](N(C)C)[C@H]2O)[C@H]2C[C@H](O)[C@@](C)(C2)C(=O)/C=C/C(C)=C/[C@@H]1CO[C@@H]1O[C@@H](C)[C@@H](O)[C@@H](OC)[C@@H]1OC | 128 (≈ 166 µM) | 64 (≈ 83.1 µM) | > 128 | 8 (≈ 10.4 µM) | 8 (≈ 10.4 µM) | 32 (≈ 41.6 µM) | 8 (≈ 10.4 µM) | 4 (≈ 5.2 µM) | 16 (≈ 20.8 µM) | > 128
CC[C@H]1OC(=O)C[C@@H](O)[C@H](C)[C@@H](O[C@@H]2O[C@H](C)[C@@H](O)[C@@H](N(C)C)[C@H]2O)[C@@H](CC=O)C[C@@H](C)C(=O)/C=C/C(C)=C/[C@@H]1CO[C@@H]1O[C@H](C)[C@@H](O)[C@@H](OC)[C@H]1OC | 4 (≈ 5.18 µM) | 1 (≈ 1.3 µM) | 128 (≈ 166 µM) | 1 (≈ 1.3 µM) | 1 (≈ 1.3 µM) | 1 (≈ 1.3 µM) | 1 (≈ 1.3 µM) | 1 (≈ 1.3 µM) | 0.5 (≈ 0.648 µM) | > 128
CC[C@H]1O/C(O)=C/C(=O)[C@H](C)[C@@H](OC2OC(C)C(O)C(N(C)C)C2O)[C@@H](C/C=C/C(=O)OC)C[C@@H](C)C(=O)/C=C/C(C)=C/[C@@H]1COC1OC(C)C(O)C(OC)C1OC (some centres undefined) | 128 (≈ 155 µM) | 4 (≈ 4.84 µM) | > 128 | 2 (≈ 2.42 µM) | 4 (≈ 4.84 µM) | 2 (≈ 2.42 µM) | 2 (≈ 2.42 µM) | 32 (≈ 38.7 µM) | 4 (≈ 4.84 µM) | > 128
CC[C@H]1OC(=O)C[C@@H](O)[C@H](C)[C@@H](OC2OC(C)C(O)C(N(C)C)C2O)[C@@H](CC=O)C[C@@H](C)C(=O)CCC(C)C[C@@H]1COC1OC(C)C(O)C(OC)C1OC (some centres undefined) | 64 (≈ 82.5 µM) | 1 (≈ 1.29 µM) | 128 (≈ 165 µM) | 1 (≈ 1.29 µM) | 32 (≈ 41.2 µM) | 2 (≈ 2.58 µM) | 2 (≈ 2.58 µM) | 2 (≈ 2.58 µM) | 1 (≈ 1.29 µM) | 128 (≈ 165 µM)
CC[C@H]1OC(=O)/C=C\[C@H](C)[C@@H](OC2OC(C)C(O)C(N(C)C)C2O)[C@@H](CC=O)C[C@@H](C)C(=O)/C=C/C(C)=C/[C@@H]1COC1OC(C)C(O)C(OC)C1OC (some centres undefined) | 4 (≈ 5.31 µM) | 2 (≈ 2.65 µM) | > 128 | 0.5 (≈ 0.663 µM) | 8 (≈ 10.6 µM) | 1 (≈ 1.33 µM) | 4 (≈ 5.31 µM) | 2 (≈ 2.65 µM) | 1 (≈ 1.33 µM) | > 128
CC[C@H]1OC(=O)C[C@H](O)[C@H](C)[C@@H](OC2OC(C)C(O)C(N(C)C)C2O)[C@@H](C/C=C/C(=O)OC)C[C@@H](C)C(=O)/C=C/C(C)=C/[C@@H]1COC1OC(C)C(O)C(OC)C1OC (some centres undefined) |  |  | > 128 |  |  |  |  |  |  | > 128
CC[C@H]1OC(=O)C[C@@H](O)[C@H](C)[C@@H](OC2OC(C)C(O)C(=O)C2O)[C@@H](CC=O)C[C@@H](C)C(=O)/C=C/C(C)=C/[C@@H]1COC1OC(C)C(O)C(OC)C1OC (some centres undefined) |  |  | > 128 |  |  |  |  |  |  | > 128
CC[C@H]1OC(=O)C[C@@H](O)[C@H](C)[C@@H](OC2OC(C)C(O)C(N(C)C)C2O)[C@@H](C/C=C/C(=O)O)C[C@@H](C)C(=O)/C=C/C(C)=C/[C@@H]1COC1OC(C)C(O)C(OC)C1OC (some centres undefined) | 128 (≈ 157 µM) | > 128 | > 128 | > 128 | > 128 | > 128 | > 128 | > 128 | 128 (≈ 157 µM) | > 128
CC[C@H]1O/C(O)=C/C(=O)[C@H](C)[C@@H](OC2OC(C)C(O)C(N(C)C)C2O)[C@@H](CC=O)C[C@@H](C)C(=O)CCC(C)C[C@@H]1COC1OC(C)C(O)C(OC)C1OC (some centres undefined) | > 128 | 8 (≈ 10.3 µM) | > 128 | 8 (≈ 10.3 µM) | > 128 | 8 (≈ 10.3 µM) | 16 (≈ 20.7 µM) | 64 (≈ 82.7 µM) | 1 (≈ 1.29 µM) | > 128
CCOC(=O)/C=C/C[C@H]1C[C@@H](C)C(=O)/C=C/C(C)=C/[C@H](COC2OC(C)C(O)C(OC)C2OC)[C@@H](CC)OC(=O)C[C@@H](OC(=O)Cc2ccc([N+](=O)[O-])cc2)[C@H](C)[C@H]1OC1OC(C)C(O)C(N(C)C)C1O (some centres undefined) | 8 (≈ 7.96 µM) | 2 (≈ 1.99 µM) | > 128 | < 0.25 | 2 (≈ 1.99 µM) | 0.5 (≈ 0.497 µM) | 0.25 (≈ 0.249 µM) | 4 (≈ 3.98 µM) | 0.5 (≈ 0.497 µM) | > 128
CC[C@H]1OC(=O)C[C@@H](O)[C@H](C)[C@@H](OC2OC(C)C(OC3CC(C)(O)C(O)C(C)O3)C(N(C)C)C2O)[C@@H](CC=O)C[C@@H](C)C(=O)CCC(C)C[C@@H]1COC1OC(C)C(O)C(OC)C1OC (some centres undefined) | 64 (≈ 69.6 µM) | 64 (≈ 69.6 µM) | 64 (≈ 69.6 µM) | 2 (≈ 2.17 µM) | 16 (≈ 17.4 µM) | 2 (≈ 2.17 µM) | 4 (≈ 4.35 µM) | 8 (≈ 8.69 µM) | 1 (≈ 1.09 µM) | 64 (≈ 69.6 µM)
